Experiments:
Format in all cases: cell-based
[1] = target: C-C chemokine receptor type 8 (Homo sapiens, UniProt P51685); test: Antagonist activity at human CCR8 expressed in CHOK1 cells assessed as reduction in CCL1-induced beta-arrestin 2 recruitment incubated for 30 mins followed by CCL1 addition and measured after 90 or 180 mins by pathhunter beta-arrestin assay
Outline: (§1)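 PathHunter beta-arrestin recruitment, antagonist mode, run at DiscoverX. Cells seeded and held at 37 °C, then preincubated with test sample for 30 min at 37 °C or room temperature (1% vehicle). Agonist then added at EC80 for 90 or 180 min. […] IC50 comes from concentration–response runs in the same format.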

[2] = target: T1, Neuropeptide S receptor (Homo sapiens, UniProt Q6W5P4); test: Antagonist activity at human Gq-coupled NPSR1b expressed in human U2OS cells assessed as inhibition in neuropeptide S-induced beta-arrestin 2 recruitment incubated for 30 mins followed by neuropeptide S addition and measured after 90 or 180 mins by pathhunter beta-arrestin assay; outline: as §1
T1 sequence (Q6W5P4 whole entry): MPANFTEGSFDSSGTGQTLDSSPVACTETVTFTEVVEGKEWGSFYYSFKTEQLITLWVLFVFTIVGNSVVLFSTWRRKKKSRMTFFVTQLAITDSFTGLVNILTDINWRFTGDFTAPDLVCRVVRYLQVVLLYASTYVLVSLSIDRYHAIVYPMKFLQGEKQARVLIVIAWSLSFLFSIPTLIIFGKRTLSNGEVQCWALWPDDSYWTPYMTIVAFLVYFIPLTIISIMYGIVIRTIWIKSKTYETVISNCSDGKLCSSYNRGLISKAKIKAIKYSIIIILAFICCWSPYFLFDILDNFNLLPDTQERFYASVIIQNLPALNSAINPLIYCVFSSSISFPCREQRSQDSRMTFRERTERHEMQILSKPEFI

[3] = target: T2, Prolactin-releasing peptide receptor (Homo sapiens, UniProt P49683); test: Antagonist activity at human Gq-coupled PRLHR expressed in CHOK1 cells assessed as inhibition in prolactin releasing peptide (1 to 31)-induced beta-arrestin 2 recruitment incubated for 30 mins followed by prolactin releasing peptide (1 to 31) addition and measured after 90 or 180 mins by pathhunter beta-arrestin assay; outline: as §1
T2 sequence (P49683 whole entry): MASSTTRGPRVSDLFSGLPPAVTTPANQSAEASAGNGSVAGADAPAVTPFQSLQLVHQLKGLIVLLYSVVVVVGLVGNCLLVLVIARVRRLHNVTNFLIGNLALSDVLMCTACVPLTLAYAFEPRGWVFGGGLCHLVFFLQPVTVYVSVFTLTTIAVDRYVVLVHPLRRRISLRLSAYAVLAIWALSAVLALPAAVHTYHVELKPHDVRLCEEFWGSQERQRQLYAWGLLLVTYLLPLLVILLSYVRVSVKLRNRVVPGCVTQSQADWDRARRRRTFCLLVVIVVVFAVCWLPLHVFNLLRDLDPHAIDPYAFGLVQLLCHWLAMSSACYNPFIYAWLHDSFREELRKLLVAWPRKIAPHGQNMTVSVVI

C-C chemokine receptor type 8, sequence (P51685 whole entry): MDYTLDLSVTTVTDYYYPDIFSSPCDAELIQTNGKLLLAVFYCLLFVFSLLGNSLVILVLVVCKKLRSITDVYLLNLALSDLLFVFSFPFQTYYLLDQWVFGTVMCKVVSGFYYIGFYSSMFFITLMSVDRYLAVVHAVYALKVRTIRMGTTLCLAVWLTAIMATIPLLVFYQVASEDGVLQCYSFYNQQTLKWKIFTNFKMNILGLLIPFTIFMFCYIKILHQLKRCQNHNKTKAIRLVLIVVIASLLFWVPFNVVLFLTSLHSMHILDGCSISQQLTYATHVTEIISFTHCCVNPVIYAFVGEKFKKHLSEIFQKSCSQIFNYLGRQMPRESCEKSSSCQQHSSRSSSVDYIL

CC[C@]12C=C(C(=O)OC)n3c(c(CCNC(=O)c4ccc(Br)cc4)c4ccccc43)[C@H]1N(C#N)CCC2 was tested, and the IC50 [1] was 5.2 µM, the IC50 [2] was 5.77 µM and the IC50 [3] was 2.43 µM.
